This passage reports GI50 results from ChEMBL document CHEMBL3414559, “Novel C-4 heteroaryl 13-cis-retinamide Mnk/AR degrading agents inhibit cell proliferation and migration and induce apoptosis in human breast and prostate cancer cells and suppress growth of MDA-MB-231 human breast and CWR22Rv1 human prostate tumor xenografts in mice” (J Med Chem, 2015).

For one assay, the system named is MDA-MB-231. In words: Growth inhibition of human MDA-MB-231 cells by MTT assay. Format: functional. The method in brief: (§1)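 Cells grown in RPMI 1640 with 10% FBS, plated at 2500 cells/well, treated across a dose range; growth read by MTT. GI50 taken from dose–response curves by nonlinear regression, at least three independent experiments.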
A further assay deals with MDA-MB-468. In words: Growth inhibition of human MDA-MB-468 cells by MTT assay. Type of assay: functional. Summed up:
as §1

A short description of assay [1]: Growth inhibition of human SKBR3 cells by MTT assay. Format: functional. To be noted: SK-BR-3. The method in brief:
as §1
A general note: Formazan colour is commonly taken as a measure of viable cells.

A further assay deals with MCF7. In words: Growth inhibition of human MCF7 cells by MTT assay. Type of assay: functional. The method in brief:
as §1

Another assay deals with LNCaP. In words: Growth inhibition of human LNCAP cells by MTT assay. Format: functional. The method in brief: as §1
Assay [2] in a line: Growth inhibition of human CWR22Rv1 cells by MTT assay. To be noted: 22Rv1. Format: functional, CWR22R. The method in brief: as §1
A short description of assay [3]: Growth inhibition of human PC3 cells by MTT assay. Format: functional. As to conditions: PC-3. The method in brief:
as §1

The structures appear in SMILES notation. Some results are limits rather than exact numbers.

In general, GI50 refers to the concentration at which growth is held to half of that of the control.

For `CC1=C(/C=C/C(C)=C/C=C/C(C)=C/C(=O)O)C(C)(C)CCC1` [TRETINOIN], the GI50 in the assay with MDA-MB-231 stood at 14.1 µM; in the assay with MDA-MB-468, 14.1 µM; in assay [1], 22.9 µM.

For the molecule `CC1=C(/C=C/C(C)=C/C=C/C(C)=C\C(=O)NCc2ccc(F)cc2)C(C)(C)CCC1n1ccnc1` (stereo not drawn), the GI50 came to 1.93 µM in the assay on MCF7, 1.41 µM in the assay on MDA-MB-231, 2.45 µM with MDA-MB-468 and 5.5 µM in assay [1].

For the molecule `CC1=C(/C=C/C(C)=C/C=C/C(C)=C\C(=O)NCCc2ccc(O)cc2)C(C)(C)CC=C1c1cccnc1`, the GI50 was determined as 8.75 µM in the assay with MCF7, 26.9 µM in the assay on MDA-MB-231, 50.1 µM in the assay with MDA-MB-468 and 42.2 µM in assay [1].

On to `CC1=C(/C=C/C(C)=C/C=C/C(C)=C\C(=O)NCc2cccc(F)c2)C(C)(C)CCC1n1ccnc1` (stereo not drawn), for which the GI50 with MCF7 came to 1.81 µM; with MDA-MB-231 it was 1.65 µM; in the assay on MDA-MB-468, 3.09 µM; in assay [1], 4.24 µM.

As for `CC1=C(/C=C/C(C)=C/C=C/C(C)=C\C(=O)Nc2ccccc2O)C(C)(C)CCC1n1ccnc1` (stereo not drawn), the GI50 with MCF7 worked out at 1.09 µM; in the assay with MDA-MB-231 it was 4.67 µM; in the assay with MDA-MB-468, 3.03 µM; in assay [1], 3.89 µM; in the assay with LNCaP, 3.23 µM; in assay [2] it was 2.23 µM. Moreover, growth in assay [3] was halved (GI50) at 15.5 µM.

As for `CC(O)(CS(=O)(=O)c1ccc(F)cc1)C(=O)Nc1ccc(C#N)c(C(F)(F)F)c1` (stereo not drawn) [BICALUTAMIDE], the GI50 in the assay with LNCaP is 2.61 µM; in assay [2], 3.81 µM; in assay [3], 9.15 µM.

As to `CC1=C(/C=C/C(C)=C/C=C/C(C)=C\C(=O)Nc2ccccc2)C(C)(C)CC=C1c1cccnc1`, the GI50 in the assay with MCF7 worked out at 8.32 µM; in the assay with MDA-MB-231, 25.1 µM; with MDA-MB-468 it was 39.8 µM; in assay [1] it was 47.4 µM.

Turning to `CC1=C(/C=C/C(C)=C/C=C/C(C)=C\C(=O)Nc2ccc(F)cc2)C(C)(C)CCC1n1ccnc1` (stereo not drawn), the GI50 amounted to 0.4 µM in the assay on MCF7; 4.95 µM in the assay on MDA-MB-231; 4.57 µM in the assay on MDA-MB-468; 25.1 µM in assay [1]; 3.89 µM in the assay on LNCaP; 8.12 µM in assay [2]. The GI50 in assay [3] turned out to be 30.2 µM.

For the molecule `CC1=C(/C=C/C(C)=C/C=C/C(C)=C\C(=O)NCCc2ccc(O)cc2)C(C)(C)CC=C1c1cncnc1`, the GI50 worked out at 2.96 µM with MCF7, 14.5 µM with MDA-MB-231, 23.4 µM in the assay on MDA-MB-468 and 24 µM in assay [1].

Regarding `CC1=C(/C=C/C(C)=C/C=C/C(C)=C\C(=O)NCc2ccc(O)cc2)C(C)(C)CC=C1c1cncnc1`, the GI50 worked out at 4.96 µM in the assay with MCF7, 11.5 µM in the assay with MDA-MB-231, 19.1 µM with MDA-MB-468 and 11.5 µM in assay [1].

With `CC1=C(/C=C/C(C)=C/C=C/C(C)=C/C(=O)Nc2ccc(O)cc2)C(C)(C)CCC1` [FENRETINIDE], the GI50 in the assay on MCF7 was 4.65 µM; in the assay on MDA-MB-231 it was 11.1 µM; with MDA-MB-468, 6.02 µM; in assay [1], 3.98 µM.

`CC1=C(/C=C/C(C)=C/C=C/C(C)=C\C(=O)NCc2ccccc2)C(C)(C)CCC1n1ccnc1` (stereo not drawn): the GI50 was 9.77 µM with MCF7; 5.88 µM in the assay with MDA-MB-231; 7.24 µM in the assay with MDA-MB-468; 10.7 µM in assay [1]; above 100 µM in the assay on LNCaP; above 100 µM in assay [2]. The same molecule registered a GI50 in assay [3] above 100 µM.

In the case of `CC1=C(/C=C/C(C)=C/C=C/C(C)=C\C(=O)NCCc2ccc(O)cc2)C(C)(C)CCC1n1ccnc1` (stereo not drawn), the GI50 in the assay with MCF7 came to 1.9 µM; in the assay on MDA-MB-231, 2.88 µM; with MDA-MB-468, 13.5 µM; in assay [1], 1.41 µM.

As to `CC1=C(/C=C/C(C)=C/C=C/C(C)=C\C(=O)Nc2ccccc2)C(C)(C)CC=C1c1cncnc1`, the GI50 with MCF7 was 7.01 µM; in the assay with MDA-MB-231, 26.9 µM; with MDA-MB-468, 22.9 µM; in assay [1], 31 µM.

As to `CC(=O)C1=C(O)C=C2Oc3c(C(N)=O)c(O)cc(O)c3[C@@]2(C)C1=O`, the GI50 in the assay with MDA-MB-231 was 43.6 µM; in the assay on MDA-MB-468 it was 47.9 µM; in assay [1], 26 µM.

As for `CC1=C(/C=C/C(C)=C/C=C/C(C)=C\C(=O)Nc2ccc(O)cc2)C(C)(C)CCC1n1ccnc1` (stereo not drawn), the GI50 was 1.99 µM with MCF7; 13.1 µM with MDA-MB-231; 6.83 µM in the assay with MDA-MB-468; 3.89 µM in assay [1]; 3.54 µM in the assay with LNCaP; 3.89 µM in assay [2]. In assay [3], this molecule came in with a GI50 of 11.7 µM.
